From ChEMBL document CHEMBL3351669, “Oxidized derivatives of macroline, sarpagine, and pleiocarpamine alkaloids from Alstonia angustifolia” (J Nat Prod, 2014) come the findings set out here.

Format in all cases: functional, cell-based
One test has as its system KB. Briefly: Cytotoxicity against vincristine-sensitive human KB cells. In a few lines: (§1)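 Alkaloids tested alone, without vincristine, in parallel on vincristine-sensitive KB and vincristine-resistant KB/VJ300 cells. IC50 determined, in μg/mL.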
A short description of test [1]: Cytotoxicity against vincristine-resistant human KB/VJ300 cells. Summed up:
as §1

Test [2] is described as follows: Cytotoxicity against multi-drug resistant human KB/VJ300 cells in presence of 0.1 ug/ml vincristine. In a few lines: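 Multidrug-resistance reversal test in vincristine-resistant KB/VJ300 cells. Test alkaloid is co-applied with vincristine at 0.1 μg/mL (0.12 μM). The IC50 of the test alkaloid is determined under this co-treatment, in μg/mL.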

SMILES strings stand for the structures.

Regarding `CN1[C@H]2C[C@@H]3[C@@H](CO[C@@]4(C)OC(=O)C[C@@H]34)[C@@H]1Cc1c2n(C)c2ccccc12`, the IC50 (in the test on KB; in test [1]) was above 25 µg/mL in each case.
Take `COc1ccc2c(c1)c1c(n2C)[C@@H]2C[C@H]3C(=O)OC[C@H]3[C@H](C1)N2C`: the IC50 (with KB; in test [1]) was above 25 µg/mL each time.
As to `C/C=C1\C(=O)OC[C@H]2[C@@H]3Cc4c(n(C)c5ccc(OC)cc45)[C@H](C[C@@H]12)N3`, the IC50 in the test with KB is above 25 µg/mL; in test [1], above 25 µg/mL; in test [2] it was 40 µM.
For the compound `CC(O)C[C@@H]1C[C@@H]2N3COC[C@H]1[C@@H]3C[C@]21C(=O)Nc2ccccc21` (some centres not stated), the IC50 (in the test with KB; in test [1]) was above 25 µg/mL each time.
As for `CC(O)C[C@@H]1C[C@@H]2N3COC[C@H]1[C@@H]3C[C@]21C(=O)N(C)c2ccccc21` (some centres not stated), the IC50 (in the test on KB; in test [1]) was above 25 µg/mL each time.
On to `CC(O)C[C@@H]1C[C@@H]2N[C@@H](C[C@]23C(=O)N(C)c2ccccc23)[C@@H]1CO` (some centres not stated), for which the half-inhibitory concentration (IC50) (in the test with KB; in test [1]) was above 25 µg/mL in each case.
For the compound `C[C@H](O)C[C@@H]1C[C@@H]2N[C@@H](C[C@@]23C(=O)Nc2ccccc23)[C@@H]1CO`, the IC50 (in the test on KB; in test [1]) was above 25 µg/mL throughout.
As to `CC(=O)O[C@@H]1[C@@H]2[C@@H]3C[C@H]4c5c(c6ccccc6n5C)C[C@@H]([C@@H]3CO[C@H]2C)N14`, the IC50 with KB is above 25 µg/mL; in test [1], above 25 µg/mL; in test [2], 40 µM.
Take `C[C@H]1OC[C@@H]2[C@H]3C[C@H]4c5c(c6ccccc6n5C)C[C@@H]2[N+]4(C)[C@H](O)[C@H]31`: the IC50 (in the test on KB; in test [1]) was above 25 µg/mL each time.
On to `C[C@@H]1OC[C@@H]2[C@H]3C[C@@H]4N([C@H](O)C13)[C@H]2C[C@@]41C(=O)N(C)c2ccccc21`, for which the IC50 (in the test on KB; in test [1]) was above 25 µg/mL in each case.
Regarding `C[C@H]1OC[C@@H]2[C@@H](C[C@H]3c4c(c5ccccc5n4C)C[C@@H]2N3C)[C@@H]1C=O`, the IC50 (in the test with KB; in test [1]) was above 25 µg/mL each time.
`C[C@@H]1OC[C@@H]2[C@@H](C[C@H]3c4[nH]c5ccccc5c4C[C@@H]2N3C)[C@@H]1CO`: the IC50 (with KB; in test [1]) was above 25 µg/mL throughout.
Turning to `C[C@@H]1OC[C@@H]2[C@@H](C[C@@H]3N[C@H]2Cc2c3n(C)c3ccccc23)[C@@H]1CO`, the IC50 (with KB; in test [1]) was above 25 µg/mL throughout.
`C[C@@H]1OC[C@@H]2[C@@H](C[C@@H]3N[C@H]2Cc2c3n(C)c3ccccc23)[C@H]1CO`: the IC50 (in the test with KB; in test [1]) was above 25 µg/mL each time.
As for `COc1ccc2c(c1)c1c(n2C)[C@@H]2C[C@H]3[C@@H](CO)[C@H](C)OC[C@H]3[C@H](C1)N2C`, the IC50 (with KB; in test [1]) was above 25 µg/mL in each case.
For the compound `CC(=O)C1=COC[C@@H]2[C@H]1C[C@H]1c3[nH]c4ccccc4c3C[C@@H]2N1C`, the IC50 (in the test on KB; in test [1]) was above 25 µg/mL throughout.
`CC1=C(C=O)[C@@H]2C[C@H]3c4[nH]c5ccccc5c4C[C@@H]([C@@H]2CO1)N3C`: the IC50 (in the test with KB; in test [1]) was above 25 µg/mL throughout.
`C/C=C1/CN2CC[C@]3(O)c4ccccc4N4[C@H](C(=O)OC)[C@H]1C[C@H]2[C@@H]43`: the IC50 (with KB; in test [1]) was above 25 µg/mL each time.
Consider `C/C=C1/CN2CC[C@@]3(O)c4ccccc4N4[C@H](C(=O)OC)[C@H]1C[C@H]2[C@@H]43`, for which the IC50 (in the test with KB; in test [1]) was above 25 µg/mL throughout.
With `C/C=C1/CN2CC(=O)c3c4n(c5ccccc35)[C@H](C(=O)OC)[C@H]1C[C@@H]42`, the IC50 (in the test with KB; in test [1]) was above 25 µg/mL in each case.
For `C[C@H](O)C1=CN2[C@H]3C[C@H]1[C@@H](CO)[C@@H]2C[C@@]31C(=O)N(C)c2ccccc21`, the IC50 (in the test on KB; in test [1]) was above 25 µg/mL throughout.
For `C/C=C1/CN2[C@H]3C[C@H]1C(CO)[C@@H]2C[C@]31Nc2ccccc2C1=O` (some centres not stated), the IC50 (with KB; in test [1]) was above 25 µg/mL in each case.
In the case of `CN1[C@H]2C[C@H]3C(=O)OC[C@H]3[C@@H]1Cc1c2n(C)c2ccccc12`, the IC50 (with KB; in test [1]) was above 25 µg/mL each time.
Regarding `CC(=O)C[C@@H]1C[C@H]2c3c(c4ccccc4n3C)C[C@@H]([C@@H]1CO)N2C`, the IC50 (in the test with KB; in test [1]) was above 25 µg/mL throughout.
`C/C=C1\C(=O)OC[C@H]2[C@@H]3Cc4c(n(C)c5ccccc45)[C@H](C[C@@H]12)N3`: the IC50 (with KB; in test [1]) was above 25 µg/mL throughout.
Turning to `C[C@H](O)C[C@H]1C[C@@H]2N3COC[C@@H]1[C@@H]3CC21C(=O)N(C)c2ccccc21` (some centres not stated), the IC50 (with KB; in test [1]) was above 25 µg/mL each time.
`CC(=O)C[C@@H]1C[C@@H]2N3[C@@H](C)OC[C@H]1[C@@H]3C[C@]21C(=O)N(C)c2ccccc21`: the IC50 (in the test on KB; in test [1]) was above 25 µg/mL throughout.
As to `CC(=O)C1=COC[C@H]2[C@@H]3C[C@]4(C(=O)N(C)c5ccccc54)[C@H](C[C@@H]12)N3`, the IC50 (in the test with KB; in test [1]) was above 25 µg/mL each time.
On to `CC(=O)C1=COC[C@H]2[C@@H]3C[C@]4(C(=O)Nc5ccccc54)[C@H](C[C@@H]12)N3`, for which the IC50 (in the test with KB; in test [1]) was above 25 µg/mL each time.
With `C[C@H](O)C[C@@H]1C[C@@H]2N[C@@H](C[C@@]23C(=O)N(C)c2ccccc23)[C@@H]1CO`, the IC50 (in the test with KB; in test [1]) was above 25 µg/mL in each case.
On to `C[C@@H]1OC[C@@H]2[C@H]3C[C@H]4c5c(c6ccccc6n5C)C[C@@H]2N4[C@H](O)[C@H]31`, for which the IC50 in the test on KB is above 25 µg/mL; in test [1], above 25 µg/mL; in test [2] it was 40 µM.
For `C[C@@H]1OC[C@@H]2[C@@H](C[C@H]3c4c(c5ccccc5n4C)C[C@@H]2N3C)[C@@H]1CO`, the IC50 (in the test on KB; in test [1]) was above 25 µg/mL in each case.
Consider `C[C@@H]1OC[C@@H]2[C@@H](C[C@H]3c4[nH]c5ccccc5c4C[C@@H]2N3C)[C@H]1CO`, for which the IC50 (in the test on KB; in test [1]) was above 25 µg/mL each time.
Consider `C/C=C1/CN2CCc3c4n(c5ccccc35)[C@H](C(=O)OC)[C@H]1C[C@@H]42`, for which the IC50 with KB was above 25 µg/mL; in test [1], above 25 µg/mL; in test [2], 40 µM.
For `C[C@H](O)C1=CN2[C@H]3C[C@H]1[C@@H](CO)[C@@H]2Cc1c3n(C)c2ccccc12`, the IC50 (in the test with KB; in test [1]) was above 25 µg/mL in each case.
For the compound `C/C=C1/CN2[C@H]3C[C@H]1C(CO)[C@@H]2Cc1c3[nH]c2ccccc12` (some centres not stated), the half-inhibitory concentration (IC50) (in the test on KB; in test [1]) was above 25 µg/mL throughout.
Take `CC(=O)C(CC(=O)O)[C@@H]1C[C@H]2c3c(c4ccccc4n3C)C[C@@H]([C@@H]1CO)N2C` (some centres not stated): the IC50 (in the test on KB; in test [1]) was above 25 µg/mL each time.
Consider `CC1=C(C=O)[C@@H]2C[C@H]3c4c(c5ccccc5n4C)C[C@@H]([C@@H]2CO1)N3C` [ALSTONERINAL], for which the IC50 (in the test with KB; in test [1]) was above 25 µg/mL throughout.
As to `CC(=O)C1=COC[C@@H]2[C@H]1C[C@H]1c3c(c4ccccc4n3C)C[C@@H]2N1C` [ALSTONERINE], the IC50 in the test with KB is above 25 µg/mL; in test [1], above 25 µg/mL; in test [2] it was 10 µM.
Turning to `C[C@@H]1OC[C@@H]2[C@@H](C[C@H]3c4c(c5ccccc5n4C)C[C@@H]2N3C)[C@H]1CO` [MACROCARPINE B], the IC50 (in the test on KB; in test [1]) was above 25 µg/mL throughout.
Take `C[C@@H]1OC[C@@H]2[C@@H](C[C@H]3c4c(c5ccccc5n4C)C[C@@H]2N3C)[C@@H]1C=O` [Talcarpine]: the IC50 (with KB; in test [1]) was above 25 µg/mL in each case.
